Assay outcomes from PubChem BioAssay.
Sampled rows, rich in hits. Any-hit rate of the full collection: about 4%.
ABHD5-PLIN5 inh – ABHD5-PLIN5 protein interaction inhibition; Split G. princeps luciferase complementation, luminescence, 4 h; 360,000 tested, 0.78% active; inhibition, % at 4 µM; Q00G26+Q8WTS1;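 active = inhibition above the mean inhibition across every tested compound plus 3 SD, cut at about 22% in these data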;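 also: 0% = DMSO only wells and the 100% control is not disclosed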
Target sequence (Q00G26 whole entry, looked up): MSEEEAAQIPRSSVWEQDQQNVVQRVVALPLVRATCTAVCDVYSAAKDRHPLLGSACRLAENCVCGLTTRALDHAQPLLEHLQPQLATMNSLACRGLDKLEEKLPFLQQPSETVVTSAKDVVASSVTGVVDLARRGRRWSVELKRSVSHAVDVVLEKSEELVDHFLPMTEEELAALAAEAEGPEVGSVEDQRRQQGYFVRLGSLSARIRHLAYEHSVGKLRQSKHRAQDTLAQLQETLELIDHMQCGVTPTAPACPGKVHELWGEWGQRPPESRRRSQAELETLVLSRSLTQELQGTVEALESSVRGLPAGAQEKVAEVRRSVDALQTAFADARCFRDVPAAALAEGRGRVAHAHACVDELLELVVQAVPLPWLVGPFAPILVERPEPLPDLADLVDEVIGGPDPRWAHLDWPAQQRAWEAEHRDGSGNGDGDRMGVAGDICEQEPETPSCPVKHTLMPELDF
Target sequence (Q8WTS1 whole entry, looked up): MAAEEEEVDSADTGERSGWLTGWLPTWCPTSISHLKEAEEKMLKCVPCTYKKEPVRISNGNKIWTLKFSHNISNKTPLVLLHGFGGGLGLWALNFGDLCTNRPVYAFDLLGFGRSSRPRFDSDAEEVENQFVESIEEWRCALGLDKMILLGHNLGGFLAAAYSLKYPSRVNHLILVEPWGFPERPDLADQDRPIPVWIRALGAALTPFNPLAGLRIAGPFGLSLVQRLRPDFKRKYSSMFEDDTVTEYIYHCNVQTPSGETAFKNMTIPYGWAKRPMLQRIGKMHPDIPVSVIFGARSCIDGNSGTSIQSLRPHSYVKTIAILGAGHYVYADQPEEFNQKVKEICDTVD
XBP1 UPR activ – adaptive UPR (XBP1) activation. activation, % at 20 µM. 330,000 tested, 0.33% active. CHO-XBP1 luciferase reporter, IRE1-XBP1 UPR activation, luminescence; percent of tunicamycin response, DMSO as zero;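 active = versus positive control, 20 µM dose yields 30% or more activation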;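 also: 100% = tunicamycin at 10 µg/mL and 0% = DMSO only wells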
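Assay system: CHO-XBP1 luciferase reporter cells; Schedule: 6 h treatment, 37 °C; Detection: glow luminescence from Steady-Glo reagent; Benchmarks: high control tunicamycin 10 µg/mL final, low control DMSO vehicle only.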
Mdm2-MdmX inh – human Mdm2/MdmX binding inhibition | O15151+Q00987 | SaOS-2 split-luciferase Mdm2/MdmX complementation, luminescence | inhibition, % at 8 µM | 330,000 tested, 3% active;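 active = inhibition of at least 50% at 8 µM in the primary screen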
UPR CHOP act – apoptotic UPR (CHOP) activation; CHO-CHOP luciferase reporter, luminescence; percent of tunicamycin response over DMSO baseline; activation, % at 10 µM; 330,000 tested, 0.34% active;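 active = at 10 µM dose, activation of 40% or more, normalized to positive control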;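 also: 100% = tunicamycin at 10 µg/mL and 0% = DMSO alone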
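Assay system: CHO-CHOP cells, stable luciferase reporter of PERK-eIF2a-CHOP signalling / Buffer or medium: F12 plus 10% serum / Compound dosing: one dose, 10 µM in 0.5% DMSO / Times: 6 h compound treatment, 37 °C / Technique: luciferase luminescence / Read-out: % reporter activation, DMSO baseline versus tunicamycin full activation / Benchmarks: tunicamycin and DMSO controls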
Exocytosis inh – blocks lytic granule exocytosis | TALL-104 LAMP-1 surface exposure, flow cytometry; cells stimulated with thapsigargin and PMA | inhibition, % at 10 µM | 360,000 tested, 0.66% active | AID 651702;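 active = inhibition above about 55%, limit read from the data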
ABHD5-PLIN5 conf – ABHD5-PLIN5 interaction inhibition, confirmed | shares compounds with ABHD5-PLIN5 inh | biochemical ABHD5-PLIN5 interaction, luminescence | inhibition, % at 4 µM | 2,200 tested, 67% active; in the data active = inhibition above about 23%;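 also: 0% = DMSO vehicle wells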
HNF4 split-luc – active in HNF4 split-luciferase counter-screen for ABHD5-PLIN5 inhibitors; inhibition, % at 4 µM; HNF4 dimerization, luminescence, biochemical; AID 651674; shares compounds with ABHD5-PLIN5 inh; 2,200 tested, 77% active;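 active = mean inhibition across replicate wells exceeding the computed hit threshold, cut at about 13% in these data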;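 also: light from luciferase halves that rejoin when HNF4 fusion proteins dimerize; 0% = DMSO only wells and the 100% control is not given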
An asterisk follows results filed as active; . = no result given.

SMILES	ABHD5-PLIN5 inh	XBP1 UPR activ	Mdm2-MdmX inh	UPR CHOP act	Exocytosis inh	ABHD5-PLIN5 conf	HNF4 split-luc
Oc1ccccc1/C=N/N1CCCCC1	-5.7	2.4	21.3	4.1	3.2	.	.
O=C1OC(NC(=O)c2ccccc2)C(n2cc(CO)nn2)=C1Cl (configuration not stated)	64.3*	-1.3	30.9	-0.7	-1.8	90.3*	102.6*
COc1cc(OC)cc(-c2c(Sc3ccccc3)c3cc(-c4cnc(OC)nc4)ccc3n2C)c1	4.5	.	.	.	-3.2	.	.
CS(=O)(=O)N(CC(=O)N/N=C/c1ccccc1C(=O)O)c1cccc(Cl)c1Cl	5.9	-4.7	6.1	-1.3	1.2	.	.
Cc1ccc(S(=O)(=O)N(C(=O)c2ccncc2)c2ccc3oc4c(c3c2)CCCC4)cc1[N+](=O)[O-]	-1.2	-1.1	20.3	-0.3	-1.1	.	.
O=C1C=CC(=O)N1c1ccccc1N1C(=O)C=CC1=O	30.4*	.	.	.	4.9	64.1*	109.4*
Cc1noc(/C=C/c2ccccn2)c1[N+](=O)[O-]	42.2*	1.7	5.9	-2.4	-0.2	77.3*	70.2*
CCOC(=O)/C=C1\SCC(=O)N1CC(=O)c1ccc[nH]1	6.8	-1.2	13.0	1.0	-2.2	.	.
N#CCCN1CCN(CCC#N)CC1	0.3	-2.7	7.4	-1.7	3.4	.	.
CC(C)c1ccc(NC(=O)COC(=O)CC2CCCC2)cc1	1.3	1.1	-0.8	0.6	-1.7	.	.
CCn1c2ccccc2c2cc(NC(=O)CSc3nnc(C4CC4)n3Cc3ccco3)ccc21	30.9*	0.5	-16.8	0.8	-0.7	11.4	24.6*
O=C(NCc1ccccc1)C(C1CC1)n1c(=O)c(-c2ccco2)nc2ccccc21 (configuration not stated)	38.2*	.	.	.	-3.0	37.4*	12.9*
O=C(Nc1ccc(Cl)cc1)OCCn1nnnc1C(c1ccccc1Cl)N1CCOCC1 (configuration not stated)	8.8	-0.9	30.5	0.9	-2.9	.	.
C=C(C)[C@@H]1C2=CC(C(=O)OC)=C(C[C@H](C(=C)C)[C@H]3O[C@H]3C3=C[C@H]1OC3=O)O2	62.5*	.	.	.	-1.0	86.7*	77.7*
Clc1cccc(Cc2c(-c3ccco3)nc3ccc(Cl)cn23)c1	71.2*	.	.	.	45.8	86.0*	102.2*
Cc1ccc(NC(=O)CC(=O)Nc2ccc(C)c(C)c2)cc1C	2.4	-6.8	13.5	-0.9	-2.4	.	.
COc1ccc(N2CCN(c3ncccc3C#N)CC2)cc1	-5.9	4.8	-2.9	1.1	-1.3	.	.
O=C(NCc1ccccc1)C(c1cc2ccccc2o1)n1c(=O)c(-c2ccco2)nc2ccccc21 (configuration not stated)	90.6*	.	.	.	9.9	62.4*	15.3*
Cc1ccsc1/C=N/NC(=O)CNC(=O)c1cccc([N+](=O)[O-])c1C	24.9*	-0.4	8.6	0.2	-3.1	1.7	0.3
COc1ccc(C(NC(=O)/C=C/c2ccco2)c2ccc(OC)c(OC)c2)cc1OC	24.1*	-1.2	26.0	2.6	-1.3	59.3*	53.8*
COC(=O)c1ccc2nc(-c3ccco3)c(Cc3ccc(C)cc3)n2c1	39.0*	.	.	.	33.9	18.8	42.3*
Cc1ccc(NC(/C=C/N(C)C)=C/C(=O)C(F)(F)F)c(C)c1	-1.6	-1.8	5.8	1.5	5.5	.	.
CCc1ccc2c(c1)/C(=C/C(=O)c1cccs1)C(=O)N2	83.3*	-8.9	47.4	-6.7	104.4*	90.2*	96.1*
CCc1cc(C(c2ccc(OC)c(OC)c2)N2CCOCC2)c(NC(=O)c2ccccc2)s1 (configuration not stated)	33.0*	-5.4	32.6	8.3	-1.7	99.1*	86.4*
COCCN(C(=O)CCC(=O)Nc1cc(C)on1)C(C(=O)NC1CCCC1)c1ccccc1C (configuration not stated)	2.5	-1.7	-20.4	1.1	4.5	.	.
SMILES	ABHD5-PLIN5 inh	XBP1 UPR activ	Mdm2-MdmX inh	UPR CHOP act	Exocytosis inh	ABHD5-PLIN5 conf	HNF4 split-luc
Cc1onc(-c2ccccc2Cl)c1C(=O)c1ccccc1	0.6	-1.6	25.4	-0.5	0.2	.	.
O=C(O)C(C(=O)/C=C/c1ccco1)=C1SCCS1	44.8*	-3.1	-4.6	0.6	0.9	21.4	30.6*
CCn1nc(C(=O)OC2CCOC2=O)c2ccccc2c1=O (configuration not stated)	-4.6	0.1	-4.6	-3.7	0.7	.	.
COc1ccc([C@H]2CC(=O)C=C(/C=C/Cc3ccccc3)C2)cc1	25.7*	3.1	29.4	2.9	-10.4	37.6*	32.4*
O=C(NCC1CCCCC1)c1csc([C@@H]2O[C@H](CO)[C@H](O)[C@H](O)[C@H]2O)n1	-4.5	.	.	.	0.1	.	.
Cc1ccccc1-n1c(=O)cc(N2CCN(C(=O)c3ccco3)CC2)[nH]c1=O	24.9*	-2.1	-1.1	-2.5	5.5	3.7	7.3
Cc1cccc2c1NC(=O)/C2=C\C(=O)c1cccs1	52.6*	8.2	32.7	29.5	4.4	78.1*	85.2*
CCc1cccc2c(C(=O)CSc3nncn3-c3ccccc3OC)c[nH]c12	24.3*	-0.1	12.0	-1.0	-2.3	7.7	-0.4
Cc1ccc(S(=O)(=O)N2CCOCC2)cc1C(=O)OCC(=O)NC1CCCC(C)C1C (configuration not stated)	-1.4	-2.7	5.3	0.0	3.1	.	.
O=C(NCc1ccccc1)C(c1ccc(C(F)(F)F)cc1)n1c(=O)c(-c2ccco2)nc2ccccc21 (configuration not stated)	74.3*	.	.	.	8.8	94.5*	43.9*
COc1cccc2sc(N3CCN(C(=O)c4ccc([N+](=O)[O-])o4)CC3)nc12	-2.4	-0.6	21.7	37.8	0.7	.	.
COc1ccc(NC(=O)/C=C/c2ccc(C)o2)cc1S(=O)(=O)N1CCOCC1	23.1*	0.4	14.5	1.6	0.4	16.3	17.4*
COc1ccc(-c2nc3c(Cl)cc(C(F)(F)F)cn3c2Cc2ccc(C)cc2)cc1OC	-8.7	.	.	.	-7.5	.	.
Cc1ccc2c(c1)/C(=C/c1ccc(F)cc1)C(=O)N2	34.2*	1.7	43.8	1.8	42.4	45.4*	35.6*
N/C(=N\N=C\c1cccs1)SC1CC(=O)N(c2cccc([N+](=O)[O-])c2)C1=O (configuration not stated)	1.8	-2.0	19.7	0.7	3.3	.	.
CCOc1ccc(NCc2nc3ccccc3n2CCOc2ccccc2)cc1	25.3*	.	.	.	5.0	7.7	11.0
